Experimental data from different studies.
Each line is one published result; the experiments were not run side by side. pEC50: −log10 of the molar value.
Organism: Hepatitis C virus
Effect on: viral replication
Action: inhibitor

| SMILES | technique | cell line | strain | time | setting | pEC50 |
| --- | --- | --- | --- | --- | --- | --- |
| C[C@H](NC(=O)OCc1ccccc1)C(=O)Nc1ccc(C2S/C(=N\c3cccc(F)c3)N(Cc3ccco3)C2=O)cc1 (stereo partly drawn) |  | Huh-7 | GETYPE1B |  | replicon | 6.24 |
| CCC(=O)Nc1cc(C(=O)Nc2ccc(CN3CCN(C)CC3)c(C(F)(F)F)c2)ccc1OC | qPCR | Huh7.5 | GETYPE2A | 72 h |  | > 5.82 |
| O=C1OC[C@H]2OC(O)[C@H](O)[C@@H](O)[C@@H]2OC(=O)c2cc(O)c(O)c(O)c2-c2c(O)c(O)c3oc(=O)c4c(c(O)c(O)c5oc(=O)c2c3c54)-c2c1cc(O)c(O)c2O (mixture of isomers) |  | Huh-7 | GETYPE2A | 48 h | replicon | < 3.82 |
| COc1nc(N)nc2c1ncn2[C@@H]1O[C@H](COP(=O)(N[C@@H](C)C(=O)OCC(C)(C)C)Oc2cccc3ccccc23)[C@@H](O)[C@@]1(C)O (stereo partly drawn) |  |  | GETYPE1A | 96 h | replicon | 8.85 |
| CCC(CC)COC(=O)[C@H](C)N[P@](=O)(OC[C@H]1O[C@@](C#N)(c2ccc3c(N)ncnn23)[C@H](O)[C@@H]1O)Oc1ccccc1 |  | Huh7.5 | GETYPE3 GETYPE3A |  | replicon | 6.72 |
| CC(C)(C)OC(=O)N[C@H]1CCCCC/C=C\[C@@H]2C[C@@]2(C(=O)NS(=O)(=O)C2CC2)NC(=O)[C@@H]2C[C@@H](OC(=O)N3Cc4cccc(F)c4C3)CN2C1=O |  | Huh-7 | GETYPE1A GETYPE1B | 96 h | replicon | 9.24 |
| C=C1/C(=C\C=C2/CCC[C@]3(C)[C@@H]([C@H](C)CCCC(C)(C)O)CC[C@@H]23)C[C@@H](O)C[C@@H]1O | luciferase |  | GETYPE2A | 72 h | replicon | 5.27 |
| CN1CCN(C(c2ccccc2)c2ccc(Cl)cc2)CC1 (racemic) |  | Huh-7.5.1 | GETYPE2A | 48 h | replicon | 7.36 |
| C=C1CC[C@H](O)C/C1=C/C=C1\CCC[C@]2(C)[C@@H]([C@H](C)/C=C/[C@H](C)C(C)C)CC[C@@H]12 | luciferase | BM4-5 | GETYPE1B | 72 h | replicon | 4.89 |
| O=c1oc2c(O)c(O)cc3c(=O)oc4c(O)c(O)cc1c4c23 |  | Huh-7 | GETYPE2A | 48 h | replicon | ~4.22 |
| COC(=O)N[C@H](C(=O)N1CCC[C@H]1c1ncc(-c2ccc(-c3ccc(-c4cnc([C@@H]5CCCN5C(=O)[C@@H](NC(=O)OC)C(C)C)[nH]4)cc3)cc2)[nH]1)C(C)C |  |  | GETYPE2A |  | replicon | 9.99 |
| CC(C)(CO)C(=O)SCCOP(=O)(NCc1ccccc1)OC[C@H]1O[C@@H](n2cnc3c(=O)[nH]c(N)nc32)[C@](C)(O)[C@@H]1O (mixture of isomers) |  | Huh-7 | GETYPE1 |  | replicon | 6.52 |
